Measured values as given in ChEMBL document CHEMBL1142330, “Omega-(2-Naphthyloxy) amino alkanes as a novel class of anti-hyperglycemic and lipid lowering agents” (Bioorg Med Chem, 2008).

Assays:
[1] = biological target: T1, Peroxisome proliferator-activated receptor gamma (Homo sapiens, UniProt P37231); assay: Binding affinity at PPARgamma
T1 sequence (P37231 whole entry): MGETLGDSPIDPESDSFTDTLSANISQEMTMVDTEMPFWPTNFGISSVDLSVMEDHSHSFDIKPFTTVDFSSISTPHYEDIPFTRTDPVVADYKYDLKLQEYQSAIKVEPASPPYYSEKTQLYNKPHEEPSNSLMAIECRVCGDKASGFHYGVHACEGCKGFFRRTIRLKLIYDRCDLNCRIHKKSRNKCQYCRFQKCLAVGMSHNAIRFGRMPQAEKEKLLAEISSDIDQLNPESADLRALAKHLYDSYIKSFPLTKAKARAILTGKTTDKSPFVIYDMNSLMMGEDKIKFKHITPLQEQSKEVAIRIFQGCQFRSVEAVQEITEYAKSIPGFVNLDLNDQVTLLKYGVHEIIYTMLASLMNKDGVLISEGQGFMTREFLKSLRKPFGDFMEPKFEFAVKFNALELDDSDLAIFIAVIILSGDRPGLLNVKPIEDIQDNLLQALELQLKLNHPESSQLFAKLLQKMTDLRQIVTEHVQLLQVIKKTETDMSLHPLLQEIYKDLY

Rattus norvegicus [2] = assay: Inhibition of phospholipids level in triton treated Charles Foster rat at 100 mg/kg, po; format: functional
In short: (§1)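 Male Charles Foster rats (200–225 g) were used, six per group. They received Triton WR-1339 200 mg/kg i.p. together with oral compound at 100 mg/kg in 2% aqueous gum acacia, over 18 h; vehicle controls were included. Rats were then fasted overnight and bled retro-orbitally. Serum total cholesterol, phospholipids and triglyceride were assayed.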

Rattus norvegicus [3] = assay: Antidiabetic activity in glucose loaded albino Sprague-Dawley rat model assessed as decrease in blood glucose level at 100 mg/kg, po; format: functional
In short: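 Rats in groups of five were bled at baseline, then gavaged with test sample at 100 mg/kg. A glucose load of 2 g/kg was given 30 min later. Blood was collected at 30, 60, 90 and 120 min.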

Rattus norvegicus [4] = assay: Antidiabetic activity in sucrose loaded albino Sprague-Dawley rat model assessed as decrease in blood glucose level at 100 mg/kg, po; format: functional
In short: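 Male Sprague–Dawley rats were fasted overnight and used in groups of five. Baseline blood was taken, then test sample was gavaged at 100 mg/kg. A sucrose load of […] followed 30 min later.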

Syrian golden hamster [5] = assay: Inhibition of triglyceride level in Syrian golden hamster at 300 umol/kg after 10 days; format: functional; conditions: Mesocricetus auratus, 240 h
[6] = biological target: T2, Peroxisome proliferator-activated receptor delta (Homo sapiens) (UniProt Q03181); assay: Inhibition of PPARdelta at 3 uM
T2 sequence (whole entry): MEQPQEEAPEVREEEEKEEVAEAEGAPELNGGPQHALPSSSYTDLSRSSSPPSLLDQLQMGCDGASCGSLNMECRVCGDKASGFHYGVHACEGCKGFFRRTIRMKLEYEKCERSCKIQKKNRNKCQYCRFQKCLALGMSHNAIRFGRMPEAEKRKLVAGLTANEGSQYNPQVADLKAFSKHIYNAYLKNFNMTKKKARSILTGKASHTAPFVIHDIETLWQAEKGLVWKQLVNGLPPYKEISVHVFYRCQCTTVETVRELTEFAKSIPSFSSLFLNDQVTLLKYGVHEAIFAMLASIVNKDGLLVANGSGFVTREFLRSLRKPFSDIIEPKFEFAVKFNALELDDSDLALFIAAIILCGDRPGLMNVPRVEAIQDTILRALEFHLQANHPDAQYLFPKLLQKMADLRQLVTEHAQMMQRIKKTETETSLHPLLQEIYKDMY

[7] = biological target: T3, Peroxisome proliferator-activated receptor alpha (Homo sapiens) (UniProt Q07869); assay: Inhibition of PPARalpha at 50 uM
T3 sequence (whole entry): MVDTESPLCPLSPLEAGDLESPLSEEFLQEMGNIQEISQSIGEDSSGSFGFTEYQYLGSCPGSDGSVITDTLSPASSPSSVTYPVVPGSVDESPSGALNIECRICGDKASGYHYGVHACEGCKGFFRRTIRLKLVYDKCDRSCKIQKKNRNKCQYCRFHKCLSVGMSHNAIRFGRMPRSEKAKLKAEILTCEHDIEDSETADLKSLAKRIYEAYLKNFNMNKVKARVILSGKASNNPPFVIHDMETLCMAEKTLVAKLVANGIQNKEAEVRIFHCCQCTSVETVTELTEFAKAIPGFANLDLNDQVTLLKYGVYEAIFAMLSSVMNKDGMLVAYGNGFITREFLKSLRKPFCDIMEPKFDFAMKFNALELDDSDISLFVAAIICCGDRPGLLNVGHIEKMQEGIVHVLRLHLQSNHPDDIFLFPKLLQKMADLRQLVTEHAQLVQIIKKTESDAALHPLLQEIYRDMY

Syrian golden hamster [8] = assay: Inhibition of free fatty acids level in Syrian golden hamster at 300 umol/kg after 10 days; format: functional; conditions: Mesocricetus auratus, 240 h
Mus musculus [9] = assay: Antidiabetic activity in db/db mouse at 100 mg/kg after 24 hrs on day 3; format: functional
Mus musculus [10] = assay: Antidiabetic activity in db/db mouse at 100 mg/kg after 5 hrs on day 3; format: functional
Syrian golden hamster [11] = assay: Inhibition of HDL level in Syrian golden hamster at 300 umol/kg after 10 days; format: functional; conditions: Mesocricetus auratus, 240 h
Rattus norvegicus [12] = assay: Antidiabetic activity in streptozotocin-induced diabetic albino Sprague-Dawley rat model assessed as decrease in blood glucose level at 100 mg/kg, po; format: functional
In short: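 Overnight-fasted rats received streptozotocin 60 mg/kg i.p. in 100 mM citrate buffer, pH 4.5. After 48 h, animals with glucometer glucose of 200–400 mg/dl were grouped (n=6). Sample in 1% gum acacia was given orally at 100 mg/kg; controls received vehicle.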

Rattus norvegicus [13] = assay: Antidiabetic activity in sucrose challenged streptozotocin-induced diabetic albino Sprague-Dawley rat model assessed as decrease in blood glucose level at 100 mg/kg, po; format: functional
In short: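 Diabetes was induced in overnight-fasted rats with streptozotocin 60 mg/kg i.p. in 100 mM citrate buffer, pH 4.5. Rats with glucose of 150–250 mg/dl at 48 h were selected. A sucrose load of 2.5 g/kg was given 30 min after oral dosing. Glucose was measured at 30–300 min and 24 h. Food was withheld, water allowed.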

Syrian golden hamster [14] = assay: Inhibition of glucose level in Syrian golden hamster at 300 umol/kg after 10 days; format: functional; conditions: Mesocricetus auratus, 240 h
Syrian golden hamster [15] = assay: Inhibition of glycerol level in Syrian golden hamster at 300 umol/kg after 10 days; format: functional; conditions: Mesocricetus auratus, 240 h
Syrian golden hamster [16] = assay: Inhibition of cholesterol level in Syrian golden hamster at 300 umol/kg after 10 days; format: functional; conditions: Mesocricetus auratus, 240 h
Rattus norvegicus [17] = assay: Inhibition of triglyceride level in triton treated Charles Foster rat at 100 mg/kg, po; format: functional; in short: as §1
Rattus norvegicus [18] = assay: Inhibition of cholesterol level in triton treated Charles Foster rat at 100 mg/kg, po; format: functional; in short: as §1

Row | Structure (SMILES) | EC50 [1] [µM] | inhibition in vivo at 100 mg/kg (Rattus norvegicus [2]) [%] | inhibition in vivo at 100 mg/kg (Rattus norvegicus [3]) [%] | inhibition in vivo at 100 mg/kg (Rattus norvegicus [4]) [%] | inhibition in vivo at 300 µmol/kg (Syrian golden hamster [5]) [%] | inhibition [6] [%] | inhibition [7] [%] | inhibition in vivo at 300 µmol/kg (Syrian golden hamster [8]) [%] | inhibition in vivo at 100 mg/kg (Mus musculus [9]) [%] | inhibition in vivo at 100 mg/kg (Mus musculus [10]) [%] | inhibition in vivo at 300 µmol/kg (Syrian golden hamster [11]) [%] | inhibition in vivo at 100 mg/kg (Rattus norvegicus [12]) [%] | inhibition in vivo at 100 mg/kg (Rattus norvegicus [13]) [%] | inhibition in vivo at 300 µmol/kg (Syrian golden hamster [14]) [%] | inhibition in vivo at 300 µmol/kg (Syrian golden hamster [15]) [%] | inhibition in vivo at 300 µmol/kg (Syrian golden hamster [16]) [%] | inhibition in vivo at 100 mg/kg (Rattus norvegicus [17]) [%] | inhibition in vivo at 100 mg/kg (Rattus norvegicus [18]) [%]
1 | CCOC(=O)CN(CCCOc1ccc2ccccc2c1)c1ccc(OC)cc1 | 4.8 | 26 | 25.9 | 45.4 | 68 | 29.6 | 33.5 | 48 | 15.4 | 12 | 16 | 6.9 | 5.6 | 34 | 7.3 | 22 | 15 | 21.2
2 | COc1ccc(N(C)CCCOc2ccc3ccccc3c2)cc1 | – | 19 | 8.2 | 14.5 | – | 19.3 | 22.5 | – | – | – | – | – | – | – | – | – | 15 | 11
3 | c1ccc(CNCCOc2ccc3ccccc3c2)cc1 | 0.4 | 34 | 37.6 | 64 | 37 | 31.3 | 36.2 | – | 11.6 | 7 | 13 | 13 | 69.5 | 9.5 | 10 | 14 | 37 | 31
4 | COc1ccc(Cl)cc1C(=O)NCCc1ccc(S(=O)(=O)NC(=O)NC2CCCCC2)cc1 [GLYBURIDE] | – | – | – | 33.9 | – | – | – | – | – | – | – | 32.8 | – | – | – | – | – | –
5 | CCN(CCCOc1ccc2ccccc2c1)c1ccc(OC)cc1 | – | – | 6.88 | 13.5 | – | 17.3 | 20.3 | – | – | – | – | – | – | – | – | – | – | –
6 | COc1ccc(NCCOc2ccc3ccccc3c2)cc1 | – | – | 10.6 | 19.4 | – | 24.6 | 22.2 | – | – | – | – | – | – | – | – | – | – | –
7 | CCCCCCCCNCCCOc1ccc2ccccc2c1 | – | – | 17 | 32 | – | 7.9 | 11.4 | – | – | – | – | – | – | – | – | – | – | –
8 | COc1ccc(NCCCOc2ccc3ccccc3c2)cc1 | 33.8 | 38 | 33.6 | 31 | 48 | 42.6 | 44.5 | – | 28.9 | 22.4 | 15 | 28.5 | 73.8 | 31 | 14 | 14 | 28 | 32.4
9 | Cc1ccc(NCCOc2ccc3ccccc3c2)cc1 | – | 30 | 2.45 | 6.99 | – | – | – | – | – | – | – | – | – | – | – | – | 18 | 27
10 | C/C=C1\C(=O)C[C@H]2[C@@H]3CCC4=CC(=O)CC[C@]4(C)[C@H]3CC[C@]12C [GUGGULSTERONE] | – | 33 | – | – | – | – | – | – | – | – | – | – | – | – | – | – | 30 | 34
11 | Cc1ccc(S(=O)(=O)NC(=O)NN2CC3CCCC3C2)cc1 (stereo not given) [GLICLAZIDE] | – | – | – | 44.8 | – | – | – | – | – | – | – | 27.7 | – | – | – | – | – | –
12 | c1ccc(CNCCCCOc2ccc3ccccc3c2)cc1 | – | 18 | 8.89 | 16 | – | 22.4 | 21.3 | – | – | – | – | – | – | – | – | – | 5 | 10.1
13 | c1ccc(CNCCCOc2ccc3ccccc3c2)cc1 | – | – | 13.8 | 40.5 | – | 29.1 | 28.4 | – | – | – | – | – | – | – | – | – | – | –
14 | CCCN(CCCOc1ccc2ccccc2c1)c1ccc(OC)cc1 | – | 27 | 11.6 | 37.2 | – | 9.6 | 10.9 | – | – | – | – | – | – | – | – | – | 12 | 14
15 | Cc1ccc(NCCCCOc2ccc3ccccc3c2)cc1 | – | – | 3.21 | 6.9 | – | – | – | – | – | – | – | – | – | – | – | – | – | –
16 | COc1ccc(N(CCCOc2ccc3ccccc3c2)CC(=O)O)cc1 | – | 16.9 | 15.5 | 21.5 | 44 | 20.2 | 25.4 | – | – | – | 11 | – | – | 22 | 23 | 21 | 13 | 23.8
17 | CCCCN(CCCOc1ccc2ccccc2c1)c1ccc(OC)cc1 | – | 25 | 13.5 | 4.4 | – | 8.4 | 8.5 | – | – | – | – | – | – | – | – | – | 17 | 15
18 | COc1cccc(CNCCCOc2ccc3ccccc3c2)c1 | – | 22 | 1.23 | 8.3 | – | – | – | – | – | – | – | – | – | – | – | – | 22 | 14
19 | CCO[C@@H](Cc1ccc(OCCc2ccc(OS(C)(=O)=O)cc2)cc1)C(=O)O | – | – | – | – | – | – | 55.5 | – | – | – | – | – | – | – | – | – | – | –
20 | COc1ccc(NCCCCOc2ccc3ccccc3c2)cc1 | – | 36 | 3.89 | 5.09 | – | 16.3 | 18.3 | – | – | – | – | – | – | – | – | – | 22 | 24
